Assay results as given in ChEMBL document CHEMBL2331205, “Anti-hepatitis B virus and anti-cancer activities of novel isoflavone analogs” (Eur J Med Chem, 2013).

Key:
[1] = system: Hepatitis B virus; assay: Antiviral activity against HBV infected in human HepG2(2.2.15) cells assessed as inhibition of viral replication after 9 days by fluorescence PCR method; format: functional, organism-based; details: HepG2 2.2.15, 216 h
In short: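 HepG2 2.2.15 cells given a range of compound concentrations for nine days; HBV DNA quantified by fluorescence PCR. IC50 taken as the concentration giving 50% inhibition of HBV DNA replication.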

[2] = system: Hepatitis B virus; assay: Antiviral activity against HBV infected in human HepG2(2.2.15) cells assessed as inhibition of HBeAg production after 9 days by ELISA; format: functional, organism-based; details: HepG2 2.2.15, 216 h
In short: (§1)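 HepG2 2.2.15 cells (HBV-producing) given a range of compound concentrations for nine days; culture supernatants collected and HBsAg or HBeAg levels measured by ELISA. IC50 taken as the concentration giving 50% inhibition of antigen level.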

[3] = Growth inhibition of human L02 cells after 48 hrs by MTT assay; format: functional, cell-based; details: L02, 48 h
In short: (§2)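 Cells seeded at 8000/well, treated 24 h later in duplicate with a range of concentrations (DMSO stock 10 g/L diluted in fresh medium), 48 h at 37 °C, 5% CO2. MTT (5 mg/ml in PBS) added for 4 h, formazan dissolved in DMSO, absorbance read at 570 nm. IC50 is the concentration giving 50% survival.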

[4] = Selectivity index, ratio of CC50 for human HepG2(2.2.15) cells to IC50 for HBV infected in human HepG2(2.2.15) cells assessed as inhibition of HBsAg production; format: functional
In short: (§3)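 Selectivity index calculated as CC50 in HepG2 2.2.15 cells (MTT, 9-day exposure) divided by IC50 for HBeAg or HBsAg reduction (ELISA of 9-day supernatants).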

[5] = Selectivity index, ratio of CC50 for human HepG2(2.2.15) cells to IC50 for HBV infected in human HepG2(2.2.15) cells assessed as inhibition of HBeAg production; format: functional; in short: as §3
[6] = Growth inhibition of human QGY7701 cells after 48 hrs by MTT assay; format: functional; details: QGY7701, 48 h; in short: as §2
[7] = system: Hepatitis B virus; assay: Antiviral activity against HBV infected in human HepG2(2.2.15) cells assessed as inhibition of HBsAg production after 9 days by ELISA; format: functional, organism-based; details: HepG2 2.2.15, 216 h; in short: as §1
[8] = system: Huh-7; assay: Growth inhibition of human HuH7 cells after 48 hrs by MTT assay; format: functional, cell-based; details: Huh-7, 48 h; in short: as §2
[9] = system: HeLa; assay: Growth inhibition of human HeLa cells after 48 hrs by MTT assay; format: functional, cell-based; in short: as §2
[10] = Cytotoxicity against human HepG2(2.2.15) cells compound treated for 48 hrs followed by incubation for 9 days by MTT assay; format: cell-based
In short: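 HepG2 2.2.15 cells kept 48 h in plates before adding compounds (DMSO stocks serially diluted in medium), then incubated at 37 °C for 9 days. Media-only wells as blank. MTT (5 g/L) added 4 h before lysis in 10% SDS/50% DMF, pH 7.2; OD at 570 nm gives percent cell death; CC50 derived.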

[11] = Selectivity index, ratio of CC50 for human HepG2(2.2.15) cells to IC50 for HBV infected in human HepG2(2.2.15) cells assessed as inhibition of viral replication; format: functional
In short: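 Selectivity index calculated as CC50 in HepG2 2.2.15 cells (MTT, 9-day exposure) divided by IC50 for HBV DNA reduction measured by fluorescence PCR after 9 days.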

[12] = system: A549; assay: Growth inhibition of human A549 cells after 48 hrs by MTT assay; format: functional, cell-based; details: A549, 48 h; in short: as §2
[13] = system: Huh-7; assay: Ratio of 5-Fu IC50 to compound IC50 for human HuH7 cells after 48 hrs by MTT assay; format: functional
[14] = system: A549; assay: Ratio of 5-Fu IC50 to compound IC50 for human A549 cells after 48 hrs by MTT assay; format: functional

| Compound | IC50 [1] [µM] | IC50 [2] [µM] | IC50 [3] [µM] | Ratio CC50/IC50 [4] | Ratio CC50/IC50 [5] | IC50 [6] [µM] | IC50 [7] [µM] | IC50 [8] [µM] | IC50 [9] [µM] | CC50 at 48 h [10] [µM] | Ratio CC50/IC50 [11] | IC50 [12] [µM] | Ratio IC50 [13] | Ratio IC50 [14] |
| --- | --- | --- | --- | --- | --- | --- | --- | --- | --- | --- | --- | --- | --- | --- |
| O=C(/C=C/c1coc2cc(O)ccc2c1=O)NCc1ccc(F)cc1F | 23.3 | 12.3 | > 200 | 32.34 | 38.05 | > 100 | 14.5 | > 100 | > 100 | 470 | 20.16 | 6.61 | – | – |
| Cc1ccc(CNC(=O)/C=C/c2coc3cc(O)ccc3c2=O)cc1 | 14.2 | 19.1 | > 200 | 30.27 | 26.16 | 24.9 | 16.5 | > 100 | > 100 | 501 | 35.31 | 17.4 | – | – |
| O=C(/C=C/c1coc2cc(O)ccc2c1=O)Nc1ccccc1 | 29 | 13.4 | > 200 | 18.02 | 61.12 | 17.9 | 45.5 | 3.88 | 9.7 | 821 | 28.29 | 24.4 | 4 | – |
| COc1ccc2c(=O)c(/C=C/C(=O)Nc3ccccc3)coc2c1 | > 100 | 16.9 | > 200 | 32.7 | 30.85 | 14 | 16 | 9.05 | > 100 | 523 | – | 51 | – | – |
| COc1ccc2c(=O)c(/C=C/C(=O)Nc3cccc(Cl)c3)coc2c1 | > 100 | > 100 | > 200 | – | – | > 100 | > 100 | > 100 | 11.8 | 1100 | – | 0.47 | – | 12 |
| COc1ccc2c(=O)c(/C=C/C(=O)Nc3ccc(Cl)cc3)coc2c1 | 67.5 | 20.9 | > 200 | 2.96 | 12.97 | > 100 | 91.7 | 37.1 | > 100 | 272 | 4.03 | > 100 | – | – |
| COc1ccc2c(=O)c(/C=C/C(=O)Nc3ccccc3C)coc2c1 | > 100 | 15.8 | > 200 | 4 | 3.77 | 22.4 | 14.9 | 26.9 | 7.27 | 59.7 | – | 23.4 | – | – |
| COc1ccc2c(=O)c(/C=C/C(=O)NCc3ccc(F)cc3F)coc2c1 | 37 | 14.8 | > 200 | 5.55 | 5.35 | > 100 | 14.3 | > 100 | > 100 | 79.2 | 2.14 | 13.3 | – | – |
| COc1ccc(CNC(=O)/C=C/c2coc3cc(O)ccc3c2=O)cc1 | 4.7 | 2.34 | > 200 | 70.25 | 306.82 | 10 | 10.2 | 8.43 | > 100 | 718 | 152.76 | > 100 | – | – |
| COc1ccc(CNC(=O)/C=C/c2coc3cc(OC)ccc3c2=O)cc1 | 24.3 | 14.4 | > 200 | 3.08 | 2.98 | 15.7 | 14 | 7.57 | > 100 | 43 | 1.77 | 22.5 | – | – |
